Experimental data taken from article PMC3428507 (Journal of molecular biology, 2012).

How the values were obtained:
[1] = molecular target: T1, Pf1 PHD1 (Homo sapiens, UniProt Q96QT6); experiment: Pulldown of GST-Pf1 PHD1 with biotinylated histone H3 peptides; assay type: binding; details: GST-Pf1 PHD1 (residues 53–103); wash 50 mM Tris pH 7.5, 150 mM NaCl, 0.05% NP-40; SDS-PAGE, Coomassie
Procedure, shortened: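 GST-Pf1 PHD1 (53–103) and GST-Pf1 PHD2 (268–319) came from E. coli and were eluted from glutathione resin with glutathione. They were incubated with an array of biotinylated histone H3 peptides on avidin beads. Washes also held 0.3 mg/ml BSA and 1 mM DTT. Bound protein was resolved by SDS-PAGE.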

[2] = molecular target: T1, Pf1 PHD1; assay type: binding; details: even at molar concentrations; unpublished data
[3] = system: Pf1 PHD2; experiment: NMR titration of Pf1 PHD2 with small molecule mimics of histone modifications; assay type: binding, human; details: unpublished data
[4] = molecular target: MRG15 CD (Homo sapiens, UniProt Q9UBU8); experiment: NMR titration of 15N-labeled MRG15 CD with methyllysine peptides/ligands; assay type: binding
[5] = system: Pf1 PHD1/MBD (residues 48–241); experiment: NMR of 15N-labeled Pf1 PHD1/MBD with MRG15 proteins; assay type: binding, human; details: equimolar; 20 mM Tris pH 7.5, 50 mM NaCl, 10 μM ZnSO4, 15 mM DTT, 0.2% NaN3, 25 °C

T1 sequence (Q96QT6 48-116): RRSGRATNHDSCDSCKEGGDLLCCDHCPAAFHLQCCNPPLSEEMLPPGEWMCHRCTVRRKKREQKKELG
Chain of MRG15 CD (Q9UBU8 1-90 isoform Q9UBU8-2): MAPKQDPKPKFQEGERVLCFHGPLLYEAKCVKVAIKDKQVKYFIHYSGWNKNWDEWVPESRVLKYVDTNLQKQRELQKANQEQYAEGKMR

binding to Pf1 PHD1 in pulldown [1] | Compound | interaction with Pf1 PHD2 in NMR titrations [3] | further results
failed to do so | 18–37: biotinylated H3 peptide spanning residues 18–37 | – | –
– | CC(=O)NCCCC[C@H](N)C(=O)O [acetyllysine] | lack of any interaction | interaction with Pf1 PHD1 in NMR titrations [2]: neither trimethyllysine nor acetyllysine interacted with Pf1 PHD1
– | N[C@@H](COP(=O)(O)O)C(=O)O [phosphoserine] | lack of any interaction | –
– | C[C@@H](OP(=O)(O)O)[C@H](N)C(=O)O [phosphothreonine] | lack of any interaction | –
– | C[N+](C)(C)CCCC[C@H](N)C(=O)O [trimethyllysine] | lack of any interaction | Kd [4]: 11 ± 3.3 mM; perturbations in the MRG15 CD NMR spectrum ([4]; pH 7.5, 25 °C): induced a similar pattern of perturbations in the NMR spectrum of MRG15 CD as the aforementioned peptides; interaction with Pf1 PHD1 in NMR titrations [2]: neither trimethyllysine nor acetyllysine interacted with Pf1 PHD1
bound to Pf1 PHD1 | H3 peptide spanning residues 1–20: unmodified biotinylated histone H3 peptide spanning residues 1–20 | – | –
failed to do so | H3 peptides spanning residues 27–46: biotinylated H3 peptide spanning residues 27–46 | – | –
– | MRG15 MRG: MRG domain of MRG15 (residues 155–323) | – | effect on 15N-Pf1 PHD1/MBD spectrum [5]: disappearance of resonances corresponding to the PHD1 domain
– | dimethylarginine | lack of any interaction | –
